Assay results: ChEMBL document CHEMBL1156662, “Tetracyclic terpenoids from Dasyscyphus niveus, dasyscyphins D and E” (2008)
Activity calls are given as the source filed them. The calls are words filed in the database; no cut-off is given here.

Legend:
Pyricularia oryzae [1] = assay: Antifungal activity against Magnaporthe grisea 70-15 at 25 ug/mL after 18 hrs by conidia germination assay; type: functional; conditions: 70-15, 18 h
In short: (§1)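 M. grisea strain 70-15 conidia suspended in water at 5 × 10⁴/mL and exposed to compound. After 18 h, germination was scored microscopically against an inhibitor-free control. Conidia counted as affected were those that had not germinated or whose germ tubes were under 30% of control length.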

Pyricularia oryzae [2] = assay: Antifungal activity against Magnaporthe grisea 70-15 after 18 hrs by conidia germination assay; type: functional, organism-based; in short: as §1
Penicillium chrysogenum = assay: Antifungal activity against Penicillium chrysogenum DSM 848 at 50 ug/mL by disk diffusion assay; type: functional, organism-based
Eremothecium coryli = assay: Antifungal activity against Nematospora coylii ATTC 10647 at 50 ug/mL by disk diffusion assay; type: functional, organism-based
Pyricularia oryzae [3] = assay: Antifungal activity against Magnaporthe grisea 70-15 at 20 ug/mL after 18 hrs by conidia germination assay; type: functional, organism-based; in short: as §1
HeLa = assay: Cytotoxic activity against human HeLa S3 cells up to 50 ug/mL; type: functional, cell-based
In short: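 HeLa S3 human cervix carcinoma cells were grown in DMEM with penicillin G (65 µg/mL) and streptomycin sulfate (100 µg/mL). Cells at 10⁵/mL were exposed to compound in microtiter wells at 37 °C in humidified 5% CO2. Viable cells were counted by microscopy at 24 and 48 h.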

Paecilomyces variotii = assay: Antifungal activity against Paecilomyces variotii DSM 1961 at 50 ug/mL by disk diffusion assay; type: functional, organism-based
Rhizomucor miehei = assay: Antifungal activity against Rhizomucor miehei Tu 284 at 50 ug/mL by disk diffusion assay; type: functional, organism-based

Molecule `Cc1ccc2c(c1O)[C@@]1(C)CC[C@@H]3[C@](C)(CCC[C@]3(C)O)[C@H]1C2` [DASYSCYPHIN E] has an inhibition at 25 µg/mL (Pyricularia oryzae [1]) of 100%.

`CC(O)(CC(=O)O)CC(=O)OCC1=C[C@@]2(O)[C@H](C[C@@H]3[C@@]4(C)CCCC(C)(C)[C@@H]4CC[C@@]32C)C(=O)C1=O` (some centres undefined) was tested, and the Activity (Pyricularia oryzae [2]) was “Active”.

With `Cc1ccc2c(c1O)[C@@]1(C)CC[C@H]3C(C)(C)[C@@H](O)CC[C@]3(C)[C@H]1C2` the Activity (Penicillium chrysogenum) was “inactive”, the Activity (Eremothecium coryli) was “inactive” and the Activity (Pyricularia oryzae [3]) was “Active”. For the same molecule, the Activity (HeLa) was “inactive”, the Activity (Paecilomyces variotii) was “inactive” and the Activity (Rhizomucor miehei) was “inactive”.

For `COCc1cc(O)c2c(c1O)[C@@]1(C)CC[C@H]3C(C)(C)CCC[C@]3(C)[C@H]1C2`, the Activity (Pyricularia oryzae [2]) was “Active”.
